Test results as given in ChEMBL document CHEMBL1255338, “Differential effects of quinoline antimalarials on endocytosis in Plasmodium falciparum” (2008).
Active and inactive are the calls of the source. The calls are words filed in the database; no cut-off is given here.

Experiments:
Plasmodium falciparum [1] = assay: Antimalarial activity against early trophozoite-stage Plasmodium falciparum 3D7 infected in erythrocyte assessed as reduction in parasite hemoglobin content at 5 times IC50 after 8 hrs; assay type: functional
Plasmodium falciparum [2] = assay: Antimalarial activity against schizont-stage Plasmodium falciparum 3D7 infected in erythrocyte assessed as inhibition of horseradish peroxidase(HRP) uptake after 10 hrs by colorimetric peroxidase assay; assay type: functional, organism-based
Outline: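 Erythrocytes preloaded with HRP by hypotonic lysis, then infected by incubation with enriched schizont-infected cells. Parasites exposed to quinolines for 10 h, released with saponin, washed, and lysed in Triton X-100. HRP measured colorimetrically with O-phenylenediamine at 450 nm. Significance vs control taken at P < 0.05.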

Plasmodium falciparum [3] = assay: Antimalarial activity against early trophozoite-stage Plasmodium falciparum 3D7 infected in erythrocyte assessed as reduction in parasite hemoglobin content at 5 times IC50 after 8 hrs in presence of 40 uM protease inhibitor ALLN; assay type: functional, organism-based
Plasmodium falciparum [4] = assay: Antimalarial activity against early trophozoite-stage Plasmodium falciparum 3D7 infected in erythrocyte assessed as reduction in parasite hemoglobin content at 5 times IC50 after 8 hrs in presence of 40 uM protease inhibitor E64; assay type: functional, organism-based
Plasmodium falciparum [5] = assay: Antimalarial activity against Plasmodium falciparum 3D7 infected in erythrocyte assessed as increase in vesicle content after 8 hrs by immunofluorescence microscopy; assay type: functional, organism-based
Outline: (§1)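 Cultures left untreated or given quinoline for 8 h, then parasites freed by saponin lysis, fixed on polylysine-coated coverslips with paraformaldehyde and glutaraldehyde, permeabilized in Triton X-100, and stained with rabbit anti-Hb antiserum and TRITC-conjugated goat anti-rabbit antibody. Hb transport vesicles counted by fluorescence microscopy in 100 randomly chosen parasites per sample; mean per parasite ± SEM.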

Plasmodium falciparum [6] = assay: Antimalarial activity against Plasmodium falciparum 3D7 infected in erythrocyte assessed as reduction in endocytic vesicle content after 8 hrs by immunofluorescence microscopy; assay type: functional, organism-based; outline: as §1

SMILES | inhibition (Plasmodium falciparum [1]) | inhibition (Plasmodium falciparum [2]) | inhibition (Plasmodium falciparum [3]) | inhibition (Plasmodium falciparum [4]) | inhibition (Plasmodium falciparum [5]) | inhibition (INH) (Plasmodium falciparum [1]) | inhibition (Plasmodium falciparum [6])
CCN(CC)CCCC(C)Nc1ccnc2cc(Cl)ccc12 (stereo not given) | inactive | inactive | inactive | inactive | Active |  | 
CCN(CC)Cc1cc(Nc2ccnc3cc(Cl)ccc23)ccc1O | inactive | inactive | inactive | inactive | Active |  | 
CCCCN(CCCC)CCC(O)c1cc2c(Cl)cc(Cl)cc2c2cc(C(F)(F)F)ccc12 (stereo not given) [HALOFANTRINE] |  | Active | Active | Active |  | 64% | Active
OC(c1cc(C(F)(F)F)nc2c(C(F)(F)F)cccc12)C1CCCCN1 (stereo not given) [MEFLOQUINE] |  | Active | inactive | inactive |  | 83% | Active
C=C[C@H]1CN2CC[C@H]1C[C@H]2[C@H](O)c1ccnc2ccc(OC)cc12 [QUININE] |  | Active | Active | Active |  | 84% | Active
